Assay results from PMC11843914 (RSC Advances, 2025).

Experiments:
Format in all cases: cell-based
MCF-7 (breast cancer) = assay: MTT cell viability assay, MCF-7; settings: Homo sapiens; for cytotoxicity at 100 µM: MCF7, read-out: Cytotoxicity %, MCF-7; for IC50: MCF7, 48 h, read-out: IC50 values, MCF-7
Method in brief: (§1)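 MTT viability assay on human cell lines: MCF-7, HCT-116, PC3 and normal BJ-1. Test compounds were first screened at 100 μM. IC50 values came from a concentration series of 100 μM down to 12.5 μM.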

HCT-116 (colon cancer) = assay: MTT cell viability assay, HCT-116; settings: Homo sapiens; for cytotoxicity at 100 µM: HCT-116, read-out: Cytotoxicity %, HCT-116; for IC50: HCT-116, 48 h, read-out: IC50 values, HCT-116
Method in brief: as §1

PC3 (prostate cancer) = assay: MTT cell viability assay, PC3; settings: Homo sapiens; for cytotoxicity at 100 µM: read-out: Cytotoxicity %, PC3; for IC50: 48 h, read-out: IC50 values, PC3
Method in brief: as §1

With `CS(=O)(=O)Oc1ccc(C=NNC(=O)c2nc3ccccc3s2)cc1` [6d, 4-((2-(Benzo[d]thiazole-2-carbonyl)hydrazono)methyl)phenyl methanesulfonate] as the compound, how does the cytotoxicity at 100 µM (MCF-7 (breast cancer)) read?
The cytotoxicity at 100 µM was 62.5%.

What about the cytotoxicity at 100 µM (HCT-116 (colon cancer)) of the same compound?
The cytotoxicity at 100 µM was 66.7%.

And the cytotoxicity at 100 µM (PC3 (prostate cancer))?
Its cytotoxicity at 100 µM is 66.5%.

How did the cytotoxicity at 100 µM (MCF-7 (breast cancer)) turn out when `CCS(=O)(=O)Oc1ccc(C=NNC(=O)c2nc3ccccc3s2)cc1` [6g, 4-((2-(Benzo[d]thiazole-2-carbonyl)hydrazono)methyl)phenyl ethanesulfonate] was run?
The cytotoxicity at 100 µM was 62.3%.

And the cytotoxicity at 100 µM (HCT-116 (colon cancer))?
The cytotoxicity at 100 µM was 68.6%.

What about the cytotoxicity at 100 µM (PC3 (prostate cancer)) of the same compound?
Its cytotoxicity at 100 µM is 74.8%.

`COc1ccc(C=NNC(=O)c2nc3ccccc3s2)cc1O` [6c, N'-(3-Hydroxy-4-methoxybenzylidene)benzo[d]thiazole-2-carbohydrazide] was tested. Which IC50 (MCF-7 (breast cancer)) did it give?
The IC50 was 80.9 ± 3.7 µM.

And the cytotoxicity at 100 µM (MCF-7 (breast cancer))?
Its cytotoxicity at 100 µM is 58.1%.

`COc1cc(C=NNC(=O)c2nc3ccccc3s2)ccc1OS(C)(=O)=O` [6e, 4-((2-(Benzo[d]thiazole-2-carbonyl)hydrazono)methyl)-2-methoxyphenyl methanesulfonate] was tested. Which IC50 (HCT-116 (colon cancer)) did it give?
Its IC50 is 81.4 ± 1.9 µM.

What about the cytotoxicity at 100 µM (HCT-116 (colon cancer)) of the same compound?
The cytotoxicity at 100 µM was 61.1%.

And the IC50 (PC3 (prostate cancer))?
The IC50 was 90.6 ± 2.7 µM.

What about the cytotoxicity at 100 µM (PC3 (prostate cancer)) of the same compound?
The cytotoxicity at 100 µM was 60.8%.

How did the cytotoxicity at 100 µM (MCF-7 (breast cancer)) turn out when `CCCS(=O)(=O)Oc1ccc(C=NNC(=O)c2nc3ccccc3s2)cc1OC` [6k, 4-((2-(Benzo[d]thiazole-2-carbonyl)hydrazono)methyl)-2-methoxyphenyl propane-1-sulfonate] was run?
The cytotoxicity at 100 µM was 59.6%.

And the cytotoxicity at 100 µM (HCT-116 (colon cancer))?
The cytotoxicity at 100 µM was 77.2%.

And the cytotoxicity at 100 µM (PC3 (prostate cancer))?
The cytotoxicity at 100 µM was 64.6%.

For `O=C(NN=Cc1ccc(O)cc1)c1nc2ccccc2s1` [6a, N′-(4-Hydroxybenzylidene)benzo[d]thiazole-2-carbohydrazide], which IC50 (HCT-116 (colon cancer)) is on record?
Its IC50 is 102 ± 2.1 µM.

How did the cytotoxicity at 100 µM (HCT-116 (colon cancer)) turn out when `CCS(=O)(=O)Oc1ccc(C=NNC(=O)c2nc3ccccc3s2)cc1OC` [6h, 4-((2-(Benzo[d]thiazole-2-carbonyl)hydrazono)methyl)-2-methoxyphenyl ethanesulfonate] was run?
The cytotoxicity at 100 µM was 55.2%.

What about the cytotoxicity at 100 µM (PC3 (prostate cancer)) of the same compound?
Its cytotoxicity at 100 µM is 63.4%.

How did the cytotoxicity at 100 µM (HCT-116 (colon cancer)) turn out when `CCCS(=O)(=O)Oc1ccc(C=NNC(=O)c2nc3ccccc3s2)cc1` [6j, 4-((2-(Benzo[d]thiazole-2-carbonyl)hydrazono)methyl)phenyl propane-1-sulfonate] was run?
Its cytotoxicity at 100 µM is 68.5%.

And the cytotoxicity at 100 µM (PC3 (prostate cancer))?
The cytotoxicity at 100 µM was 62.3%.

With `COc1ccc(C=NNC(=O)c2nc3ccccc3s2)cc1OS(C)(=O)=O` [6f, 5-((2-(Benzo[d]thiazole-2-carbonyl)hydrazono)methyl)-2-methoxyphenyl methanesulfonate] as the compound, how does the cytotoxicity at 100 µM (HCT-116 (colon cancer)) read?
Its cytotoxicity at 100 µM is 62.8%.

Which results are given for `O=c1[nH]cc(F)c(=O)[nH]1` [5-FU, 5-fluorouracil, reference compound]?
IC50 (MCF-7 (breast cancer)): 78.4 ± 4.2 µM; IC50 (HCT-116 (colon cancer)): 29.2 ± 1.7 µM; IC50 (PC3 (prostate cancer)): > 200 µM
